# Like-named read-outs stand apart in the source and are kept apart here.
# What was measured:
# [1] = tested on: ERα + ERβ; assay: HEK293 ERE-luciferase reporter assay, ERα + ERβ; format: cell-based
# Procedure, shortened: (§1)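 HEK293 cells were batch-transfected per well with 2.5 ng of each ER (ERα alone or ERα + ERβ) plus 50 ng tk-ERE-luc. After 48 h expression, cells were exposed to ligands for 24 h and lysed. Firefly luciferase luminescence was measured and normalized to β-galactosidase luminescence in the same well.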
# [2] = biological target: ERβ/β homodimer (Homo sapiens, UniProt Q92731); assay: BRET assay, ERβ/β homodimerization in transfected HEK293 cells; format: cell-based; conditions: 100 μM purified compound
# Procedure, shortened: (§2)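 HEK293 cells batch-transfected in phenol red free DMEM + 5% SFS with fusion pairs: ERα-RLuc + ERα-YFP (α/α), RLuc-ERβ + YFP-ERβ (β/β) or ERα-RLuc + YFP-ERβ (α/β). RLuc-only cells were included for the correction factor. After 24 h, cells were trypsinized and replated at 10,000/well in PBS. Compound was applied for 1 h, then coelenterazine h was added. Emission was read at 470/530 nm; BRET ratio; triplicates; E2 positive, DMSO negative control.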
# [3] = biological target: T1, ERα (Homo sapiens, UniProt P03372); assay: Fluorescence Polarization Competition Binding Assay, ERα; conditions: read-out: Ki for binding to ERα; correlated from IC50, FP competition
# Procedure, shortened: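 Competitive fluorescence polarization used purified ERα from a commercial kit. Compound was tenfold serially diluted in screening buffer (down to 10 pM final), DMSO below 1%. It was mixed with ERα (15 nM final) and Fluormone tracer (1 nM final). Incubation was 2 h in the dark at room temperature, then polarization was read in glass tubes.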
# [4] = tested on: HC11 cells; assay: MTT assay for cellular metabolic activity, HC11; format: cell-based, mouse; conditions: inhibition retained in the presence of ICI 182,780
# [5] = biological target: T1, ERα; assay: HEK293 ERE-luciferase reporter assay, ERα alone; format: cell-based; conditions: HEK293, 24 hours with ligand, 10 μM and 100 μM
# Procedure, shortened: as §1
# [6] = tested on: PC3 cells; assay: MTT assay for cellular metabolic activity, PC3; format: cell-based, human; conditions: inhibition retained in the presence of ICI 182,780
# [7] = biological target: T2, ERα/α homodimer (Homo sapiens, UniProt P03372); assay: BRET assay, ERα/α homodimerization in transfected HEK293 cells; format: cell-based; conditions: 100 μM purified compound
# T2 sequence (P03372 1-595) 1: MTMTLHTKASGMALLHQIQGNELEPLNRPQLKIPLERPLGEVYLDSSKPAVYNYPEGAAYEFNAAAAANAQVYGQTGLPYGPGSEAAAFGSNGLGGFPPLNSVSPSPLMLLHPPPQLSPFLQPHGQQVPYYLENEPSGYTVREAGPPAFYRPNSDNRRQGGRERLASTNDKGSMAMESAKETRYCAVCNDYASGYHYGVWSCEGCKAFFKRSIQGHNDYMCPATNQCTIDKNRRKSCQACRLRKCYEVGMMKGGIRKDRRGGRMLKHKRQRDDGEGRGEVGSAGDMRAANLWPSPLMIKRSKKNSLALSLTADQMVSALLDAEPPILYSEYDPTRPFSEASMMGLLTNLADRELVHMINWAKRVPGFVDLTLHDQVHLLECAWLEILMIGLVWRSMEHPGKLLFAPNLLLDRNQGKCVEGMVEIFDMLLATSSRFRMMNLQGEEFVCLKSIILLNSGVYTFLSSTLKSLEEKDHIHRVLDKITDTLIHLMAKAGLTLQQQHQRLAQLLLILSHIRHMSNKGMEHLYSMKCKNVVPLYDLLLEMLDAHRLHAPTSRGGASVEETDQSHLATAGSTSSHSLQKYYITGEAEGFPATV
# T2 sequence (P03372 1-595) 2: T2 sequence (P03372 1-595) 1
# Procedure, shortened: as §2
# [8] = biological target: ERα/β heterodimer (Homo sapiens, UniProt P03372+Q92731); assay: BRET assay, ERα/β heterodimerization in transfected HEK293 cells; format: cell-based; conditions: 1 hour
# Procedure, shortened: as §2
# [9] = biological target: T3, ERβ (Homo sapiens, UniProt Q92731); assay: HEK293 ERE-luciferase reporter assay, ERβ alone; format: cell-based; conditions: HEK293, 24 hours with ligand, 10 μM and 100 μM
# [10] = tested on: PC3 cells; conditions: vs DMSO
# [11] = tested on: HC11 cells; conditions: HC11, 10 μM synthetic compound, vs DMSO, p= 0.06
# [12] = biological target: T3, ERβ; assay: Fluorescence Polarization Competition Binding Assay, ERβ
# T3 sequence (Q92731 whole entry): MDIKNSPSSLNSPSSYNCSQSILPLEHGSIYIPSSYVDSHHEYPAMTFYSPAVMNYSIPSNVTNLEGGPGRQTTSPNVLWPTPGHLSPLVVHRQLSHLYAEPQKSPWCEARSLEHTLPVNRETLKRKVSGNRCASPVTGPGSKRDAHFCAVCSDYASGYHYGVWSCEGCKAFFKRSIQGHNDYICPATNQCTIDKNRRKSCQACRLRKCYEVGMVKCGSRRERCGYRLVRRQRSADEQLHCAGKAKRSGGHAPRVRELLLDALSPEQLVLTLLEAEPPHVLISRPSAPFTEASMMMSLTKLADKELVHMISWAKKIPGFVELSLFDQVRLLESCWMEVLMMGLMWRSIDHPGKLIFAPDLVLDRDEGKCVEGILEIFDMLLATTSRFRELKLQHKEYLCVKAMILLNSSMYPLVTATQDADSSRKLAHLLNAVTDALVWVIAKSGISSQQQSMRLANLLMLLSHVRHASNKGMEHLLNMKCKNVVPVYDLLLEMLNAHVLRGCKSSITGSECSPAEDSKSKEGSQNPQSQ
# Sequence of ERα/β heterodimer (Q92731 whole entry, one chain of several): as the sequence (Q92731 whole entry) above
# Sequence of ERβ/β homodimer (Q92731 whole entry, the tested form may be a part): as the sequence (Q92731 whole entry) above
# Sequence of ERβ/β homodimer (Q92731 whole entry, the tested form may be a part): as the sequence (Q92731 whole entry) above
"effect on actinopolymorphol A-dependent reporter activity ([1]; in the presence of ERα + ERβ, HEK293 ERE-luciferase)",Molecule,induction of ERβ/β homodimer (BRET ratio) [2],Ki [3] [µM],cell proliferation (MTT metabolic activity) [4],transcriptional activity of ERα alone (ERE-luciferase) [5],cell proliferation (MTT metabolic activity) [6],"transcriptional activity of ERα + ERβ (ERE-luciferase) ([1]; HEK293, 24 hours with ligand, 10 μM and 100 μM)",induction of ERα/α homodimer (BRET ratio) [7],induction for ERα/β heterodimers (BRET ratio) ([8]; 10 μM purified compound) [fold],increase in ERα/β heterodimerization (BRET ratio) ([8]; 100 μM purified compound) [fold],transcriptional activity of ERβ alone (ERE-luciferase) [9],"cell number ([10]; PC3, 10 μM synthetic compound, p= 0.03)","cell number ([10]; PC3, 100 μM synthetic compound, p=0.002)",cell number [11],"binding affinity for ERβ over ERα ([12]; FP competition binding, ERβ vs ERα) [fold]","Ki ([12]; read-out: Ki for binding to ERβ, correlated from IC50, FP competition) [µM]"
completely abrogated,"C[C@]12CC[C@@H]3c4ccc(O)cc4C[C@@H](CCCCCCCCC[S+]([O-])CCCC(F)(F)C(F)(F)F)[C@H]3[C@@H]1CC[C@@H]2O (stereo partly shown) [ICI 182,780, reference compound]",,,,,,,,,,,,,,,
,actinopolymorphol A,less than 1.5 fold,6.2,inhibited,not able to activate,inhibited,found to activate,less than 1.5 fold,3,5,found to activate,statistically significant decreases,statistically significant decreases,statistically non-significant decrease,~2,4.3

# From article PMC2934894 (Biochemical pharmacology, 2010)
